Results pooled from the literature.
Protocols differ between the studies behind these lines. pEC50, pIC50: −log10 of the molar value.
Cell line: NCI-H460
Observed: cell growth or viability

Compound	assay	conditions	endpoint	value
Cc1cc(C)n(C(=S)[S][Au][PH](CCCCCC[PH]([Au][S]C(=S)n2nc(C)cc2C)(c2ccccc2)c2ccccc2)(c2ccccc2)c2ccccc2)n1	SRB	–	GI50	638 nM
C=CC(=O)Nc1cc(Nc2nc(N3CCc4sccc4C3)c3cccnc3n2)c(OC)cc1N(C)C	MTT	–	pIC50	< 4.30
COc1ccc(C(=O)/C=C/c2cccc3ccccc23)cc1S(N)(=O)=O	SRB	10 µM	inhibition	98%
C=C(Cl)C(=O)Nc1cc(Nc2nc(N3CCCC3)c3sccc3n2)c(OC)cc1N(C)CCN(C)C	MTT	–	pIC50	5.19
COc1ccc(C(=O)/C=C/c2cc3c(cc2Br)OCO3)cc1S(N)(=O)=O	SRB	48 h	GI50	4000 nM
CCCc1n(Cc2ccc3ccccc3n2)cc[n+]1Cc1ccc2ccccc2c1	SRB	–	TGI	10600 nM
C=CC(=O)Nc1cc(Nc2nc(N3CCc4sccc4C3)c3cccnc3n2)c(OC)cc1N1CCSCC1	MTT	–	pIC50	6.64
COc1cccc(Oc2ccccc2NC(=O)CNC(=O)c2cccc3ccccc23)c1	SRB	48 h	GI50	295 nM
C=C(Cl)C(=O)Nc1cc(Nc2nc(N3CCOCC3)c3sccc3n2)c(OC)cc1N(C)CCN(C)C	MTT	–	pIC50	5.73
COc1ccc(C(=O)/C=C/c2ccc(Cl)c(Cl)c2)cc1S(N)(=O)=O	SRB	48 h	GI50	2800 nM
COc1ccc(-c2ccc(-c3ccc(C(=N)N)nc3)s2)cc1Cl	SRB	–	GI50	1800 nM
CCc1n(Cc2ccc3ccccc3n2)cc[n+]1Cc1ccc2ccccc2n1	SRB	–	TGI	11900 nM
COc1ccc(C(=O)/C=C/c2ccc3ccccc3c2)cc1S(N)(=O)=O	SRB	48 h	GI50	3000 nM
Cc1n(Cc2ccc3ccccc3n2)cc[n+]1Cc1ccc2ccccc2c1	SRB	–	TGI	14400 nM
C=CC(=O)Nc1cc(Nc2nc(N3CCc4sccc4C3)c3cccnc3n2)c(OC)cc1N1CCOCC1	MTT	–	pIC50	< 4.30
COc1ccc(C(=O)/C=C/c2cccc(Cl)c2Cl)cc1S(N)(=O)=O	SRB	48 h	GI50	1900 nM
CCCCc1n(Cc2ccc3ccccc3n2)cc[n+]1Cc1ccc2ccccc2n1	SRB	–	TGI	11600 nM
COc1ccc(C(=O)/C=C/c2ccccc2Br)cc1S(N)(=O)=O	SRB	48 h	GI50	2000 nM
C/C=C/C(=O)Nc1cc(Nc2nc(Nc3cnn(C)c3)c3sccc3n2)c(OC)cc1N(C)CCN(C)C	MTT	–	pIC50	< 4.30
C=C(c1ccc(C(=O)O)cc1)c1cc2c(cc1C)C(C)(C)CCC2(C)C	MTT	72 h	pEC50	4.28
